pIC50: −log10 of the molar value.
Key:
HFF = experiment: Antiviral activity against human cytomegalovirus (Davis strain) grown on human foreskin fibroblast cells determined by reduction in plaque formation upon incubation at 37 degrees C with the compound dissolved in DMSO; format: functional, cell-based
[1] = Toxicity on uninfected human foreskin fibroblast cells determined in microscopic evaluation and quantitative neutral red dye uptake assay; format: cell-based; conditions: uninfected human foreskin fibroblast (HFF) cells
Procedure, shortened: (§1)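 Uninfected cells were seeded as subconfluent monolayers and exposed to compound for 3 days. Viability was judged both by microscopic inspection and by quantitative neutral red dye uptake, giving CC50.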

[2] = Toxicity on uninfected African green monkey kidney cells determined in microscopic evaluation and quantitative neutral red dye uptake assay; format: cell-based; conditions: chlorocebus sabaeus, uninfected African green monkey kidney (Vero) cells; procedure, shortened: as §1
[3] = molecular target: T1, DNA polymerase alpha catalytic subunit (Homo sapiens, UniProt P09884); experiment: Inhibition of human alpha DNA polymerase (95 uL) activity in a solution containg […] HEPES (pH 7.5) upon incubation for 12 minutes at 26 degrees C with the compound dissolved in DMSO
T1 sequence (P09884 whole entry): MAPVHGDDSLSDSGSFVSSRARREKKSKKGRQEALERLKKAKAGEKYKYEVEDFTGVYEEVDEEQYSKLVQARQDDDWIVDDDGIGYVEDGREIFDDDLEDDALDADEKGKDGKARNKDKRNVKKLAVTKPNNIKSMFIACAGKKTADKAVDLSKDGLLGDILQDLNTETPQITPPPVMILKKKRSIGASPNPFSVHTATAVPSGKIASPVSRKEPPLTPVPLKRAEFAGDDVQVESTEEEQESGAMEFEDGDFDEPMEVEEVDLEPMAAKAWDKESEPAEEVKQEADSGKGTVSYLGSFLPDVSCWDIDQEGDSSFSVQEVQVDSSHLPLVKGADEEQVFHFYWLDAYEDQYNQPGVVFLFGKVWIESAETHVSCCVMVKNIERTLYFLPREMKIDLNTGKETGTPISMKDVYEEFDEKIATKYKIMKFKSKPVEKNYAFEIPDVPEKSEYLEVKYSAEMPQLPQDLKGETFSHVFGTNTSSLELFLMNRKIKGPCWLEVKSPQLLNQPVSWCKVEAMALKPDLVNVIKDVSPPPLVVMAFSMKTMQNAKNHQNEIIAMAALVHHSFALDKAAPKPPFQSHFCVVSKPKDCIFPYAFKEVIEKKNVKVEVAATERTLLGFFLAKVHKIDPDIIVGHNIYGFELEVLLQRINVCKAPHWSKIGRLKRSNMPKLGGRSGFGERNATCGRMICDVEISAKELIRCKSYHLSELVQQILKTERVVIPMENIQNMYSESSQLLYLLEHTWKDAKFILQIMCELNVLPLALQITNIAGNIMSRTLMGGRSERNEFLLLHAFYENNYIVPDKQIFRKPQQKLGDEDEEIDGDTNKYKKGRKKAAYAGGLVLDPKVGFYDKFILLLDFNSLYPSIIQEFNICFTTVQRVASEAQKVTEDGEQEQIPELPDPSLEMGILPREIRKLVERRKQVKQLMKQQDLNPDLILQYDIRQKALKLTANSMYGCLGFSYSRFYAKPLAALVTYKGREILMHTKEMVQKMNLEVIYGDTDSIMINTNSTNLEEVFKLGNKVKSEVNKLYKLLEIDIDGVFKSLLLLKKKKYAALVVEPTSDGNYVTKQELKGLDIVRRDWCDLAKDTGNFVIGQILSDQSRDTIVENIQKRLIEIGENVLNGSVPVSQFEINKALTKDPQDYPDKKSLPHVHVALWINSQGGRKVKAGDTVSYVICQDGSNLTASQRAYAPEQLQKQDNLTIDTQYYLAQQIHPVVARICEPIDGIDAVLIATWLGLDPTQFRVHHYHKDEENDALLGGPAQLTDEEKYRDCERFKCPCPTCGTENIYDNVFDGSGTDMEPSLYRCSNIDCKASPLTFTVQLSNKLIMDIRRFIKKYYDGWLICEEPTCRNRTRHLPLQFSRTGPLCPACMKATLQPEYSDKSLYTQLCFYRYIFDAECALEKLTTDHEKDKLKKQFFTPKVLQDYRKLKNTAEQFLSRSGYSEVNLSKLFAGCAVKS

[4] = molecular target: T2, DNA polymerase delta catalytic subunit (Homo sapiens, UniProt P28340); experiment: Inhibition of human delta DNA polymerase (95 uL) activity in a solution containg […] HEPES (pH 7.5) upon incubation for 12 minutes at 26 degrees C with the compound dissolved in DMSO
T2 sequence (P28340 whole entry): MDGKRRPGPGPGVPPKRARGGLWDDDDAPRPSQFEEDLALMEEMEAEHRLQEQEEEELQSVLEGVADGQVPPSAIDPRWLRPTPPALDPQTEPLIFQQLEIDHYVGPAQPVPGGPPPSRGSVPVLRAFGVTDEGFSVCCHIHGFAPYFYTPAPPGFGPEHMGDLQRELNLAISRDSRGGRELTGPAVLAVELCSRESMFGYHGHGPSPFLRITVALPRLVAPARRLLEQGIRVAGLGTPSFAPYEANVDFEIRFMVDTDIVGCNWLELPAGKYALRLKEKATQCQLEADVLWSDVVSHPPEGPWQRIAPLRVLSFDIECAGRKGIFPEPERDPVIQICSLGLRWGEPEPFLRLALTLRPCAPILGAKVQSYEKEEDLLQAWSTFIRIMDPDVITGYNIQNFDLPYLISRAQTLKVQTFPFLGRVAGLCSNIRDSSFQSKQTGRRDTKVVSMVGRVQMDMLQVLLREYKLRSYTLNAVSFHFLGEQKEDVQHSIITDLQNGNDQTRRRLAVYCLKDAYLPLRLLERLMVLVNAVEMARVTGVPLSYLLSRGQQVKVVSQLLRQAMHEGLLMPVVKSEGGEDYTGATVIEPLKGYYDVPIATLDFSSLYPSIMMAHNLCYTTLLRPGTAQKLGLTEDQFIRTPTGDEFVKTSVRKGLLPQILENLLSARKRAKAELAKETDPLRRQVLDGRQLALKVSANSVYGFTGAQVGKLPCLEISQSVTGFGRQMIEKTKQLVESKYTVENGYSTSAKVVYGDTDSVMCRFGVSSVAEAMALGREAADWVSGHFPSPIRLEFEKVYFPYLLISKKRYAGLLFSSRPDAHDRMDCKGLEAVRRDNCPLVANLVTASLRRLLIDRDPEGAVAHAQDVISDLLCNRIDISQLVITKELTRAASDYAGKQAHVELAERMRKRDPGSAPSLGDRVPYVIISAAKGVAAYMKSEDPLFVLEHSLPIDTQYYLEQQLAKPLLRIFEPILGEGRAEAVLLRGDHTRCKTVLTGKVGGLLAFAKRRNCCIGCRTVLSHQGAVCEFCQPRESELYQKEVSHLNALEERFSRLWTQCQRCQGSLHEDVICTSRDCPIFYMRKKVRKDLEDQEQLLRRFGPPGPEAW

| Compound | pIC50 (HFF) | CC50 [1] [µM] | CC50 [2] [µM] | pIC50 [3] | pIC50 [4] |
| --- | --- | --- | --- | --- | --- |
| Cn1cc(C(=O)NCc2ccc(Cl)cc2)c(=O)c2cc(CN3CCOCC3)ccc21 | 6.05 | > 100 | > 100 | < 4.40 | < 4.40 |
| O=C(NCc1ccc(Cl)cc1)c1cnc2ccc(CCCO)cc2c1O | 6.00 | > 100 | > 100 | < 4.40 | < 4.40 |
| Cn1cc(C(=O)NCc2ccc(Cl)cc2)c(=O)c2cc(CN3CCOCC3)sc21 | 6.10 | > 100 | > 100 | < 4.40 | < 4.40 |

Source: ChEMBL document CHEMBL1141075, “4-Oxo-4,7-dihydrothieno[2,3-b]pyridines as non-nucleoside inhibitors of human cytomegalovirus and related herpesvirus polymerases” (J Med Chem, 2005)
